Experimental data of several laboratories.
Protocols differ between the studies behind these lines.
Effect on: cell growth or viability

Compound	cell line	technique	concentration	time	measurement	value
CC1(C)CCC(CN2CCN(c3ccc(C(=O)NS(=O)(=O)c4ccc(NCC5CCOCC5)c([N+](=O)[O-])c4)c(Oc4cnc5[nH]ccc5c4)c3)CC2)=C(c2ccc(Cl)cc2)C1	MM.1R	ATP luminescence		48 h	IC50	7460 nM
C#Cc1nc(C2=C(C)C(OC(=O)C(C)(C)C)/C(=N\OC(=O)C(C)(C)C)C2)cs1 (stereo not drawn)	HT-1080				CC50	73 nM
Nc1ccc(/C=C/C(=O)N2CCc3c(oc4c(-c5ccc(F)cc5)cc(-c5ccc(C(=O)N6CCOCC6)nn5)cc34)C2)cn1	Pan02	CCK-8		72 h	IC50	570 nM
CC(C)(C)c1cnc(CSc2cnc(NC(=O)C3CCN(CCCCCCCCSc4cccc5c4CN(C4CCC(=O)NC4=O)C5=O)CC3)s2)o1 (stereo not drawn)	HuT78	trypan blue	1 µM	48 h	viability	10.5%
COc1cc(NC(C)CCCN)c2ncccc2c1 (stereo not drawn)	SH-SY5Y	resazurin			IC50	> 50000 nM
CC(C)(C)c1cnc(CSc2cnc(NC(=O)C3CCN(CCCCCSc4cccc5c4CN(C4CCC(=O)NC4=O)C5=O)CC3)s2)o1 (stereo not drawn)	HuT78	trypan blue	0.5 µM	48 h	viability	13.4%
COc1cc2c3c(n(CCCNC(C)C)c(=O)c2cc1OC)-c1nc2c(cc1C3=O)OCO2	SK-N-MC	MTS		72 h	IC50	150 nM
Nc1ccc(/C=C/C(=O)NCc2cc3cc(-c4ccc(C(=O)N5CCC(F)(F)CC5)cc4)cc(-c4ccc(F)cc4)c3o2)cn1	Pan02	CCK-8		72 h	IC50	1640 nM
COc1cc2c3c(n(CCCNCCO)c(=O)c2cc1OC)-c1nc2c(cc1C3=O)OCO2	SK-N-MC	MTS		72 h	IC50	173 nM
CCN(CC)Cc1cc(Nc2ccnc3cc(Cl)ccc23)ccc1O	SH-SY5Y	resazurin			IC50	17000 nM
CCNCCCn1c2c(c3cc(OC)c(OC)cc3c1=O)C(=O)c1cc3c(nc1-2)OCO3	SK-N-MC	MTS		72 h	IC50	137 nM
CCN(CCO)CCCC(C)Nc1ccnc2cc(Cl)ccc12 (stereo not drawn)	SH-SY5Y	resazurin			IC50	> 50000 nM
O=C(C=Cc1ccccc1)Nc1cc(-c2ccnc(N3CCC(O)CC3)c2)ccn1	HCC1937	MTT		72 h	IC50	528 nM
C[C@H]1[C@H](OC(=O)CCC(=O)O)O[C@@H]2O[C@@]3(C)CC[C@H]4[C@H](C)CC[C@@H]1[C@@]24OO3	SH-SY5Y	resazurin			IC50	4600 nM
C=CC(=O)NC1CCN(c2ncc3ncnc(Nc4ccc(Oc5ccc6c(c5)ncn6C)c(C)c4)c3n2)CC1	SNU668				EC50	34.9 nM
